Experimental data from ChEMBL document CHEMBL4725466, “Discovery and SAR of Novel Disubstituted Quinazolines as Dual PI3Kalpha/mTOR Inhibitors Targeting Breast Cancer” (ACS Med Chem Lett, 2020).
≈ marks a conversion by molar mass, not a printed value. Calls of active or inactive are those of the source. The calls are words filed in the database; no cut-off is given here.

Experiments:
[1] = target: T1, PI3-kinase p110-alpha/p85-alpha (Homo sapiens) (UniProt P27986+P42336); experiment: Inhibition of human PI3K p110alpha/p85alpha at 10 uM using PIP2 as substrate incubated for 10 mins followed by ATP addition and measured after 30 mins in presence of 10 uM ATP by HTRF assay; format: protein-complex assay
[2] = target: T2, Serine/threonine-protein kinase mTOR (Homo sapiens, UniProt P42345); experiment: Inhibition of human mTOR at 10 uM using 4EBP1 as substrate after 120 mins by [gamma-33P]-ATP assay
Outline: (§1)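 Single-point kinase screen by HotSpot radioisotope filter binding assay; compound at 10 μM with 10 μM ATP, reported as percent inhibition of PI3Kα and mTOR.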

[3] = target: PI3-kinase p110-alpha/p85-alpha (Homo sapiens, UniProt P42336); experiment: Inhibition of human PI3K p110alpha/p85alpha using PIP2 as substrate incubated for 10 mins followed by ATP addition and measured after 30 mins in presence of 10 uM ATP by HTRF assay; format: protein-complex assay
[4] = Kinetic aqueous solubility of compound in 2% DMSO/Phosphate buffer saline incubated for 90 mins under shaking condition by; format: physicochemical; conditions: 2% DMSO/phosphate buffered saline, read-out: Kinetic_solubility
Outline: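 Maximum kinetic aqueous solubility measured in 2% DMSO/phosphate-buffered saline, pH 7.4.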

[5] = Half life in CD1 mouse liver microsomes at 1 uM incubated for 60 mins under shaking condition by LC-MS/MS analysis; format: ADME, Microsome
Outline: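 Metabolic stability in mouse liver microsomes with test compound at 1 μM; result expressed as t1/2 (min).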

[6] = Cytotoxicity against human primary fibroblasts assessed as cell viability at 10 uM after 48 hrs by celltiter-glo 2D luminescent assay relative to control; format: cell-based, Fibroblast; conditions: read-out: Activity
Outline: (§2)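 2D CellTiter-Glo luminescent viability screen, single 10 μM compound concentration, in MDA-MB-468, MDA-MB-231 and MCF7 breast cancer cells and in normal human dermal fibroblasts; output reported as percent of viable cells.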

MDA-MB-231 = experiment: Antiproliferative activity against human MDA-MB-231 cells assessed as cell viability at 10 uM after 48 hrs by celltiter-glo 2D luminescent assay relative to control; format: functional; conditions: read-out: Activity; outline: as §2
MDA-MB-468 = experiment: Antiproliferative activity against human MDA-MB-468 cells assessed as cell viability at 10 uM after 48 hrs by celltiter-glo 2D luminescent assay relative to control; format: functional; conditions: read-out: Activity; outline: as §2
MCF7 [7] = experiment: Antiproliferative activity against human MCF7 cells assessed as cell viability at 10 uM after 48 hrs by celltiter-glo 2D luminescent assay relative to control; format: functional; conditions: read-out: Activity; outline: as §2
MCF7 [8] = experiment: Antiproliferative activity against human MCF7 cells assessed as reduction in cell viability after 48 hrs by celltiter-glo 3D luminescent assay; format: functional, cell-based; conditions: MCF7, 48 h
Outline: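 MCF7 cells grown in 3D culture, viability read by CellTiter-Glo 3D luminescence; dose–response curves run up to 15 μM to derive IC50.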

[9] = target: T1, PI3-kinase p110-alpha/p85-alpha (Homo sapiens); experiment: Inhibition of human PI3K p110alpha/p85alpha at 10 uM using PIP2 as substrate incubated for 10 mins followed by ATP addition and measured after 30 mins in presence of 10 uM ATP by HTRF assay relative to control; format: protein-complex assay
[10] = target: T2, Serine/threonine-protein kinase mTOR; experiment: Inhibition of human mTOR at 10 uM using 4EBP1 as substrate after 120 mins by [gamma-33P]-ATP assay relative to control; outline: as §1

Sequence of PI3-kinase p110-alpha/p85-alpha (P27986 whole entry): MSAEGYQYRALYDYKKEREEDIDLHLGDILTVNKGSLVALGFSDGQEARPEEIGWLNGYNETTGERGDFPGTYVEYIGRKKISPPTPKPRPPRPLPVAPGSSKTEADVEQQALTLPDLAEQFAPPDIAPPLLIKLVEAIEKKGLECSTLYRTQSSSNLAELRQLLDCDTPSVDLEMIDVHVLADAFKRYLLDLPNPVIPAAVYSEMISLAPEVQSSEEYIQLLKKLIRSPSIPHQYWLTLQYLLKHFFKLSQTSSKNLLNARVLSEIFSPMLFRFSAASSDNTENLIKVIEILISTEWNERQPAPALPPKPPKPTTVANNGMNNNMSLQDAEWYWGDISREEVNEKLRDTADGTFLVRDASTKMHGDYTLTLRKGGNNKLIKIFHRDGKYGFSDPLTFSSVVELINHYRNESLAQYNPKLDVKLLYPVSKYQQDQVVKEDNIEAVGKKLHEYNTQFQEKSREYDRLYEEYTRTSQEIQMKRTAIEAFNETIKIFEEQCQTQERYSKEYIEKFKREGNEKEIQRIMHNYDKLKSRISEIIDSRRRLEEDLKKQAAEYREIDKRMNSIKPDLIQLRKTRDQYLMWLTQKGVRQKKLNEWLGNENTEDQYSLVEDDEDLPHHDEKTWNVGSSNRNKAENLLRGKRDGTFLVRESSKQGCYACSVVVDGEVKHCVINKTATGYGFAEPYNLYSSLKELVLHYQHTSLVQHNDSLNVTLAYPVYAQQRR
Sequence of PI3-kinase p110-alpha/p85-alpha (P42336 whole entry): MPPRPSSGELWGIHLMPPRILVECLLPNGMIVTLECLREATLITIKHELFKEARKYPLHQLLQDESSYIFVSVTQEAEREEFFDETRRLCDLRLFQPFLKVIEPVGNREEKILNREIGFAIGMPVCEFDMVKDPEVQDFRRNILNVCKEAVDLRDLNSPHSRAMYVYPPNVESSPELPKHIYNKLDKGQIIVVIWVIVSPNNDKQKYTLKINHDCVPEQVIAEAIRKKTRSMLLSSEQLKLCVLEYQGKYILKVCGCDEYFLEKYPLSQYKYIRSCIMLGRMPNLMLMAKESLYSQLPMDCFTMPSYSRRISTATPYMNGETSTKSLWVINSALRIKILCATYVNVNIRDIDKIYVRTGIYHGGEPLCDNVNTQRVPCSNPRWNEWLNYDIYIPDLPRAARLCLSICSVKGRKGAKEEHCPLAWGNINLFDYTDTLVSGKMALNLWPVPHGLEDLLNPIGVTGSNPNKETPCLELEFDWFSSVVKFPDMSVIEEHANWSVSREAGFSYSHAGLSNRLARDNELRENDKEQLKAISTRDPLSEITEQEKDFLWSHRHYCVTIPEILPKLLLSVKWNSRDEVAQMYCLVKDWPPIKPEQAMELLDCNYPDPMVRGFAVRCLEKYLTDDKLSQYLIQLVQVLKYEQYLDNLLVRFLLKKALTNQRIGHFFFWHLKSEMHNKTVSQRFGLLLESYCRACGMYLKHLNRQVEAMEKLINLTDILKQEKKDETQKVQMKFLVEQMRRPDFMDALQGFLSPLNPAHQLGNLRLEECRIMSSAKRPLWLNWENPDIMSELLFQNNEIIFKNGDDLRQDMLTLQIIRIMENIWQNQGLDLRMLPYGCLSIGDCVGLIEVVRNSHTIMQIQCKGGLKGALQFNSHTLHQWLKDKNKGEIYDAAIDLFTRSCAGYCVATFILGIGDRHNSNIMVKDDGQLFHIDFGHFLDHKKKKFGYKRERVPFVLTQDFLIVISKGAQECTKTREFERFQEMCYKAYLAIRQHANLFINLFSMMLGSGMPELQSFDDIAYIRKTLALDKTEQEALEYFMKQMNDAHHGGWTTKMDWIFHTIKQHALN

Row | Structure (SMILES) | inhibition [1] | inhibition [2] | IC50 [3] [nM] | solubility kinetic at 1.5 h [4] [µM] | half-life at 1 µM [5] [min] | IC50 (MCF7 [8]) [nM] | inhibition [9] [%] | inhibition [10] [%] | viability at 48 h, 10 µM [6] [%] | viability at 10 µM (MDA-MB-231) [%] | viability at 10 µM (MDA-MB-468) [%] | viability at 10 µM (MCF7 [7]) [%]
1 | Oc1ccc(-c2nc(N3CCOCC3)c3ccccc3n2)cn1 | Active | Active |  |  |  |  |  |  |  |  |  | 
2 | N=C(N)NS(=O)(=O)c1ccc(Nc2nc(N3CCOCC3)c3ccccc3n2)cc1 | Active | Active | 5900 | 22.7 (≈ 9.7 µg/mL) | 44.9 |  |  |  |  |  |  | 
3 | O=C(Nc1ccc(-c2nc(N3CCOCC3)c3ccccc3n2)cc1)Nc1ccc(S(=O)(=O)Nc2ccc(F)cc2)cc1 | Active | Active |  | < 2 | > 60 |  | 54 | 60 |  |  |  | 
4 | O=C(Nc1ccc(-c2nc(N3CCOCC3)c3ccccc3n2)cc1)Nc1ccc(S(=O)(=O)Nc2nccs2)cc1 | Active | Active | 26.1 | 3.1 (≈ 1.82 µg/mL) | > 60 | 1800 |  |  | 95 | 140 | 59 | 40
5 | O=S(=O)(Nc1ncccn1)c1ccc(Nc2nc(N3CCOCC3)c3ccccc3n2)cc1 | Active | Active |  |  |  |  |  |  |  |  |  | 
6 | N=C(N)NS(=O)(=O)c1ccc(NC(=O)Nc2ccc(-c3nc(N4CCOCC4)c4ccccc4n3)cc2)cc1 | Active | Active | 18.5 | 6.1 (≈ 3.33 µg/mL) | > 60 | 300 |  |  | 92 | 152 | 51 | 30
7 | CS(=O)(=O)Nc1ccc(NC(=O)Nc2ccc(-c3nc(N4CCOCC4)c4ccccc4n3)cc2)cc1 | Active | Active | 6.2 | 6.9 (≈ 3.58 µg/mL) | 60 |  |  |  | 38 | 137 | 66 | 8
8 | N#Cc1cccc(-c2nc(N3CCOCC3)c3ccccc3n2)c1 | Active | Active |  |  |  |  |  |  |  |  |  | 
9 | NS(=O)(=O)c1ccc(NC(=O)Nc2ccc(-c3nc(N4CCOCC4)c4ccccc4n3)cc2)cc1 | Active | Active | 3.4 | < 2 | > 60 | 200 |  |  | 84 | 114 | 33 | 8
10 | O=C(O)c1cccc(-c2nc(N3CCOCC3)c3ccccc3n2)c1 | Active | Active |  |  |  |  |  |  |  |  |  | 
11 | O=C(Nc1ccc(-c2nc(N3CCOCC3)c3ccccc3n2)cc1)Nc1ccc(S(=O)(=O)Nc2ccccc2)cc1 | Active | Active |  | < 2 | 23.5 |  | 63 | 75 |  |  |  | 
12 | Oc1cccc(-c2nc(N3CCOCC3)c3oc4ncccc4c3n2)c1 [PI-103] |  |  |  | 3.4 (≈ 1.18 µg/mL) | 7.1 |  |  |  | 42 |  |  | 
13 | O=C(Nc1ccc(-c2nc(N3CCOCC3)c3ccccc3n2)cc1)Nc1ccc(S(=O)(=O)Nc2ccccn2)cc1 | Active | Active |  | < 2 | 37.8 |  | 84 |  |  |  |  | 
14 | NS(=O)(=O)c1ccc(Nc2nc(N3CCOCC3)c3ccccc3n2)cc1 | Active | Active |  |  |  |  |  |  |  |  |  | 
15 | CCOC(=O)c1ccc(NC(=O)Nc2ccc(-c3nc(N4CCOCC4)c4ccccc4n3)cc2)cc1 | Active | Active |  | < 2 | 30.5 |  | 73 | 81 |  |  |  | 
16 | O=C(Nc1ccc(-c2nc(N3CCOCC3)c3ccccc3n2)cc1)Nc1ccc(S(=O)(=O)Nc2ccc(F)cc2F)cc1 | Active | Active |  | 4.3 (≈ 2.65 µg/mL) | > 60 |  | 56 | 70 |  |  |  | 
17 | O=S(=O)(Nc1ccccn1)c1ccc(Nc2nc(N3CCOCC3)c3ccccc3n2)cc1 | Active | Active |  |  |  |  |  |  |  |  |  | 
18 | CCOC(=O)c1ccc(Nc2nc(N3CCOCC3)c3ccccc3n2)cc1 | Active | Active |  |  |  |  |  |  |  |  |  | 
19 | O=C(Nc1ccc(-c2nc(N3CCOCC3)c3ccccc3n2)cc1)Nc1ccc(S(=O)(=O)Nc2ncccn2)cc1 | Active | Active |  | 13.6 (≈ 7.92 µg/mL) | > 60 |  | 83 |  |  |  |  | 

Further lines, with some results ahead:

Row | inhibition [1] | inhibition [2] | IC50 [3] [nM] | solubility kinetic at 1.5 h [4] [µM] | half-life at 1 µM [5] [min] | IC50 (MCF7 [8]) [nM] | inhibition [9] [%] | inhibition [10] [%] | Structure (SMILES) | viability at 48 h, 10 µM [6] [%] | viability at 10 µM (MDA-MB-231) [%] | viability at 10 µM (MDA-MB-468) [%] | viability at 10 µM (MCF7 [7]) [%]
20 | Active | Active | 2.5 | < 2 | > 60 | 300 |  |  | CNC(=O)c1ccc(NC(=O)Nc2ccc(-c3nc(N4CCOCC4)c4ccccc4n3)cc2)cc1 | 80 | 66 | 54 | 12
21 | Active | Active | 1.41 | 5.9 (≈ 2.77 µg/mL) | 38.2 | 300 |  |  | O=C(Nc1ccc(CCO)cc1)Nc1ccc(-c2nc(N3CCOCC3)c3ccccc3n2)cc1 | 63 | 192 | 74 | 7
22 | Active | Active | 186 | 192 (≈ 69.8 µg/mL) | 8 |  |  |  | CNC(=O)Nc1ccc(-c2nc(N3CCOCC3)c3ccccc3n2)cc1 | 71 | 180 | 96 | 34
23 | Active | Active | 16.6 | 2 (≈ 0.935 µg/mL) | > 60 |  |  |  | CC(=O)c1ccc(NC(=O)Nc2ccc(-c3nc(N4CCOCC4)c4ccccc4n3)cc2)cc1 | 20 | 74 | 42 | 22
24 | Active | Active | 7.2 | 8.2 (≈ 3.74 µg/mL) | > 60 | 300 |  |  | O=C(Nc1ccc(-c2nc(N3CCOCC3)c3ccccc3n2)cc1)Nc1cccc(CO)c1 | 94 | 138 | 47 | 13
25 |  |  | 114 | 2.7 (≈ 1.15 µg/mL) | 24.5 | 1600 |  |  | O=C(Nc1ccc(-c2nc(N3CCOCC3)c3ccccc3n2)cc1)Nc1cncnc1 | 88 | 138 | 56 | 21
26 | Active | Active | 2.4 | 14.3 (≈ 6.51 µg/mL) | > 60 | 200 |  |  | O=C(Nc1ccc(CO)cc1)Nc1ccc(-c2nc(N3CCOCC3)c3ccccc3n2)cc1 | 86 | 208 | 60 | 7
27 | Active | Active | 185 | 200 (≈ 78.7 µg/mL) | 53.1 | 700 |  |  | O=C(NCCO)Nc1ccc(-c2nc(N3CCOCC3)c3ccccc3n2)cc1 | 95 | 146 | 65 | 31
28 | Active | Active |  | 4 (≈ 1.93 µg/mL) | > 60 |  | 77 | 73 | CCC(=O)c1ccc(NC(=O)Nc2ccc(-c3nc(N4CCOCC4)c4ccccc4n3)cc2)cc1 |  |  |  | 
29 | Active | Active |  |  |  |  |  |  | CC(=O)c1ccc(Nc2nc(N3CCOCC3)c3ccccc3n2)cc1 |  |  |  | 
30 | Active | Active | 12 | 8.1 (≈ 3.45 µg/mL) | > 60 | 1200 |  |  | O=C(Nc1ccccc1)Nc1ccc(-c2nc(N3CCOCC3)c3ccccc3n2)cc1 | 99 | 140 | 80 | 35
